Measured values from paper PMC10786240 (Antiviral research, 2019).
pKd: −log10 of the molar value. Entries after “also recorded” stand apart in the source; their conditions may differ.

Tests used:
OSBP levels in cells = conditions: cited from earlier work
[1] = test system: OSBP localization in HCT-116 cells; test: immunofluorescence imaging of endogenous OSBP localization; type: cell-based; conditions: for OSBP cellular localization: 24 h, OSW-1 1 nM, 25-OHC, ITZ, TTP, THEV 10,000 nM, Golgi marker TGN46; for OSBP cellular localization on co-administration with OSW-1: 24 h, 10,000 nM compound with 1 nM OSW-1
OSBP C-terminal ORD = conditions: OSBP proteolyzed fragments; cited from earlier work
[2] = test system: OSBP levels in HCT-116 and HEK293 cells; test: OSBP expression in cells upon 24 h compound treatment; type: cell-based, human; conditions: for effect of co-administration on OSW-1-induced reduction of OSBP levels: 10,000 nM compound with 1 nM OSW-1, HEK293 and HCT116; for effect on OSBP cellular levels: OSW-1 1 nM, Taxol 10 nM, ITZ, THEV, TTP 10,000 nM, HEK293 and HCT-116
In short: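 HCT-116 (McCoy's 5A, 10% serum, 1% penicillin-streptomycin) or HEK293 cells seeded 5×10^5 per well, 20 h at 37 °C. Compound diluted from stock in complete medium, alone or with 1 nM OSW-1 co-treatment, for 24 h; DMSO vehicle control. Lysates immunoblotted for OSBP (A-5 antibody), β-actin as loading reference. Bands averaged over independent experiments.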

human OSBP [3] = molecular target: T1, human OSBP (Homo sapiens, UniProt P22059); test: 96-well [3H]-25-OHC competitive binding assay, OSBP; conditions: compound at 10,000 nM; 20 nM 3H-25-OHC
T1 sequence (P22059 1-807): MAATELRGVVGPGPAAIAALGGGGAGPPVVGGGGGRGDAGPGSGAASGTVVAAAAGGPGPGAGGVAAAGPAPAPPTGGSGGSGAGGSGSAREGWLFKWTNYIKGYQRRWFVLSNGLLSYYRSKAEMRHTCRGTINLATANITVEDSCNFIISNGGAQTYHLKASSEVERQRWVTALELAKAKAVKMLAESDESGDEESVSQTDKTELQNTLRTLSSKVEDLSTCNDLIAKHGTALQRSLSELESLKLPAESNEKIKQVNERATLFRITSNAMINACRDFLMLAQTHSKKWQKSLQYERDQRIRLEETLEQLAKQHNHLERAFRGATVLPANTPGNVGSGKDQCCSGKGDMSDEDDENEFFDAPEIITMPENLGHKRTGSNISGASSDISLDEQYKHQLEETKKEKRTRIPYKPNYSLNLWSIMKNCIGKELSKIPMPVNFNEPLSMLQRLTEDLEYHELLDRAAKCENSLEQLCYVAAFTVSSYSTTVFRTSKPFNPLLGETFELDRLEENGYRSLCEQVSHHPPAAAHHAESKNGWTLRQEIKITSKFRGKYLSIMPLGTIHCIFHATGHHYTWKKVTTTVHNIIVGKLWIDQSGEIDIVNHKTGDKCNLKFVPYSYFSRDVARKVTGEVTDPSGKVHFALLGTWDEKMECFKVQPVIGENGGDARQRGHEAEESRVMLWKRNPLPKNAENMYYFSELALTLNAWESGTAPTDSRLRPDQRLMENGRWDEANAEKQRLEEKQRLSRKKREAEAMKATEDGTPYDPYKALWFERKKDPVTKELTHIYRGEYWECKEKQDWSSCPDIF

[4] = test system: N-terminal OSBP FFAT domain with VAP-A; conditions: BiMC assay; cited from earlier work
HCT-116 cells = test: Trypan Blue cell viability assay; type: cell-based; conditions: for effect on cell population (cell counting after Trypan blue staining): 24 h, OSW-1 1 nM, ITZ, THEV, TTP 10,000 nM, each alone
immortalized cell lines = test: 48 h assay for cell metabolic activity; type: cell-based; conditions: at <10,000 nM concentrations, Fig. 4B, Supp. Fig. 1
human ORP4 [5] = molecular target: T2, human ORP4 (Homo sapiens, UniProt Q969R2); test: 96-well [3H]-25-OHC competitive binding assay, ORP4; conditions: compound at 10,000 nM; 20 nM 3H-25-OHC
T2 sequence (Q969R2 1-916): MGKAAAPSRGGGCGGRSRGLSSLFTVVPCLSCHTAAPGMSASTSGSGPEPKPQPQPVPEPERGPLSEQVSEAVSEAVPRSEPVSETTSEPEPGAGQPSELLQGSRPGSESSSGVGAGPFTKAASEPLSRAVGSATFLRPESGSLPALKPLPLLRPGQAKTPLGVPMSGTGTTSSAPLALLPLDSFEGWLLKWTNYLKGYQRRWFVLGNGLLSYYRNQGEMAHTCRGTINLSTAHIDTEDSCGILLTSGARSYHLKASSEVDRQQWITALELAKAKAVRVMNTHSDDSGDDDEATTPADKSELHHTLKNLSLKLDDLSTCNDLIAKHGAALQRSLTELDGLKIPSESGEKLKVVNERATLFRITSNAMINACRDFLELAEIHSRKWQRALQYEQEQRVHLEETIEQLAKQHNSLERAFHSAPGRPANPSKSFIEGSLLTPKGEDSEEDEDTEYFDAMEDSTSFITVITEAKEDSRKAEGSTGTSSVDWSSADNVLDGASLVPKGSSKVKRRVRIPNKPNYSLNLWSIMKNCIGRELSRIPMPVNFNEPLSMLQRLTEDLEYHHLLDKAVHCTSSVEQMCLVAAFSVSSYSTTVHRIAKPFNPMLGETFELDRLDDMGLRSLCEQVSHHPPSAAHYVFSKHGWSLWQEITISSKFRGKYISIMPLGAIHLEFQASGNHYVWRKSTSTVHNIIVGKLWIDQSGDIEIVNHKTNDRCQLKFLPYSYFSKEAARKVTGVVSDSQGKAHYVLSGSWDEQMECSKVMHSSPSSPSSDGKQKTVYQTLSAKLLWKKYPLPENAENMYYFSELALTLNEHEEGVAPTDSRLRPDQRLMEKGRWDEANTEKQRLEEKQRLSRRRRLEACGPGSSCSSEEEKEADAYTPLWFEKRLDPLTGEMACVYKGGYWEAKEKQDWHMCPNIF
In short: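 Inhibition of 20 nM [3H]-25-OHC binding to human ORP4 overexpressed in […] cell lysate, run in 96-well competitive format; […].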

full-length GFP-OSBP = conditions: read-out: KD for full-length GFP-OSBP; microscale thermophoresis; cited from earlier work
HeLa cells = test: 48 h cytotoxicity assay; type: cell-based; conditions: for effect of co-administration on antiproliferative OSW-1 activity, HeLa: 48 h, compound at 10,000 nM with OSW-1
[6] = test system: Coxsackievirus A9 (strain CoxA9–01); conditions: HeLa; 1 nM OSW-1; infection 24 h after treatment ended; cited from earlier work
HEK293 cells = test: 48 h cytotoxicity assay; type: cell-based; conditions: read-out: growth inhibition 50% (GI50), HEK293 cells; 48 h treatment
human OSBP [7] = molecular target: T1, human OSBP; conditions: cited from earlier work
[8] = test system: OSBP levels in HeLa cells; test: OSBP levels in HeLa cells after 6 h treatment and 24 h compound-free recovery; type: cell-based, human; conditions: 6 h OSW-1 (10 nM) treatment, 24 h recovery, just prior to viral infection
In short: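 HeLa cells exposed 6 h to compound in complete medium, washed three times, then held 24 h in compound-free complete medium. OSBP read by Western blot (A-5 antibody, β-actin reference) at the time point corresponding to viral inoculation in washout antiviral runs.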

human ORP4 [9] = molecular target: T2, human ORP4; conditions: cited from earlier work
[10] = test system: Echovirus 2 (strain Echo2–01); conditions: HeLa; 1 nM OSW-1; infection 24 h after treatment ended; cited from earlier work
cells = conditions: 6 h OSW-1 treatment of cells; cited from earlier work
OSBP = conditions: in vitro; cited from earlier work

Structure (SMILES) | OSBP cellular localization [1] | effect of co-administration on OSW-1-induced reduction of OSBP levels [2] | effect on OSBP cellular levels [2] | effect on cell population (cell counting after Trypan blue staining) (HCT-116 cells) | OSBP cellular localization on co-administration with OSW-1 [1] | antiproliferative activity (immortalized cell lines) | effect of co-administration on antiproliferative OSW-1 activity, HeLa (HeLa cells) | other results
C[C@H](CCCC(C)(C)O)[C@H]1CC[C@H]2[C@@H]3CC=C4C[C@@H](O)CC[C@]4(C)[C@H]3CC[C@]12C [25-OHC, 25-hydroxycholesterol] | strongly colocalizes OSBP with the Golgi marker in a small area |  |  |  |  |  |  | effect on OSBP levels in cells (OSBP levels in cells): does not reduce OSBP levels in cells; also recorded: do not reduce OSBP levels
CCC(C)n1ncn(-c2ccc(N3CCN(c4ccc(OCC5COC(Cn6cncn6)(c6ccc(Cl)cc6Cl)O5)cc4)CC3)cc2)c1=O (stereo not drawn) [ITZ, itraconazole] | causes OSBP to adopt a more punctate pattern closely associated with the Golgi marker | partially blocks the reduction of OSBP levels | do not reduce OSBP levels | 15–20% | produces a tight localization of OSBP with a stronger signal than OSW-1 alone | no antiproliferative activity | does not significantly affect the antiproliferative OSW-1 activity | effect on ORD lipid transfer activity (OSBP C-terminal ORD): blocked the ORD transfer activity of both sterols and PI4P; inhibition of 25-OHC binding to OSBP (human OSBP [3]): no 25-OHC inhibition binding; inhibition of OSBP FFAT domain interaction with VAP-A [4]: Neither ITZ (3) or TTP (5) substantially inhibited; inhibition of 25-OHC binding to ORP4 (human ORP4 [5]): no 25-OHC inhibition binding; pKd (full-length GFP-OSBP): ~6.37
COc1ccc(C(=O)O[C@H]2[C@H](O[C@@H]3[C@@H](OC(C)=O)[C@H](O[C@H]4C[C@H]5[C@@H]6CC=C7C[C@@H](O)CC[C@]7(C)[C@H]6CC[C@]5(C)[C@@]4(O)[C@H](C)C(=O)CCC(C)C)OC[C@@H]3O)OC[C@@H](O)[C@@H]2O)cc1 [OSW-1] | remaining OSBP is tightly grouped around one location |  | pronounced reduction of OSBP cellular levels | 15–20% |  |  |  | duration of repression of OSBP levels after compound treatment is stopped (OSBP levels in cells; 1 nM OSW-1 for 6 h, then compound removed): 72 h; reduction of OSBP levels in cells (OSBP levels in cells; short duration (1–6 h), non-cytotoxic dose): > 90%; prophylactic antiviral protection, Cosackievirus 9a [6]: conferred significant antiviral protection; GI50 (HEK293 cells): 0.22 nM; Ki, competitive inhibition of 25-OHC binding to OSBP (human OSBP [7]): low nanomolar; reduction of cellular OSBP levels [8]: > 90%; Ki, competitive inhibition of 25-OHC binding to ORP4 (human ORP4 [9]): low nanomolar; prophylactic antiviral protection, Echovirus 2 [10]: conferred significant antiviral protection; cytotoxicity of 6 h treatment (cells): not cytotoxic nor anti-proliferative; GI50 (HeLa cells; read-out: growth inhibition 50% (GI50), HeLa cells, 48 h treatment): 0.33 nM
CC1(C)C[C@H]2[C@@H]3CC=C4C[C@@H](OC5CCCCO5)CC[C@]4(C)[C@H]3CC[C@]2(C)[C@H]1O (stereo partly drawn) [THEV] | induces OSBP localization to confined area tightly packed with the Golgi marker | partially blocks the reduction of OSBP levels | do not reduce OSBP levels | does not affect the cell population | produces cellular localization effects with elements of both OSW-1 and THEV treatment alone | no antiproliferative activity | does not significantly affect the antiproliferative OSW-1 activity | effect of co-administration with OSW-1 on cell population (Trypan blue) (HCT-116 cells; 24 h, 10,000 nM compound with 1 nM OSW-1): rescues cell population numbers
C[C@@H](NC(=O)c1cccc(-c2cnc(-c3cc4ccccc4cn3)[nH]2)c1)c1ccc(F)cc1 [TTP] | induces a tight colocalization of OSBP with the Golgi marker with a perinuclear pattern close to the vehicle (DMSO) treated cell | has no effect on OSBP levels | do not reduce OSBP levels | does not affect the cell population | low expression of OSBP with a pattern not consistent with the OSW-1 alone or TTP alone treatment | no antiproliferative activity | does not significantly affect the antiproliferative OSW-1 activity | inhibition of 25-OHC binding to OSBP (human OSBP [3]): no 25-OHC inhibition binding; inhibition of OSBP FFAT domain interaction with VAP-A [4]: Neither ITZ (3) or TTP (5) substantially inhibited; inhibition of 25-OHC binding to ORP4 (human ORP4 [5]): no 25-OHC inhibition binding; inhibition of OSBP cholesterol transport between vesicles (OSBP): shown to inhibit the ability of OSBP to transport cholesterol between vesicles
CC(=O)O[C@H]1C(=O)[C@@]2(C)[C@H]([C@H](OC(=O)c3ccccc3)[C@]3(O)C[C@H](OC(=O)[C@H](O)[C@@H](NC(=O)c4ccccc4)c4ccccc4)C(C)=C1C3(C)C)[C@]1(OC(C)=O)CO[C@@H]1C[C@@H]2O [Taxol] |  |  | OSBP levels are not reduced |  |  |  |  | 
CC(C)=CCC/C(C)=C/Cc1c(O)cc(/C=C/c2cc(O)c3c(c2)C[C@@H]2C(C)(C)[C@H](O)[C@H](O)C[C@@]2(C)O3)cc1O [schweinfurthin A] |  |  |  |  |  |  |  | effect on OSBP levels in cells (OSBP levels in cells): do not reduce OSBP levels
